Experiment [1] deals with T1, Diacylglycerol lipase-alpha (Homo sapiens, UniProt Q9Y4D2).
T1 sequence (Q9Y4D2 whole entry): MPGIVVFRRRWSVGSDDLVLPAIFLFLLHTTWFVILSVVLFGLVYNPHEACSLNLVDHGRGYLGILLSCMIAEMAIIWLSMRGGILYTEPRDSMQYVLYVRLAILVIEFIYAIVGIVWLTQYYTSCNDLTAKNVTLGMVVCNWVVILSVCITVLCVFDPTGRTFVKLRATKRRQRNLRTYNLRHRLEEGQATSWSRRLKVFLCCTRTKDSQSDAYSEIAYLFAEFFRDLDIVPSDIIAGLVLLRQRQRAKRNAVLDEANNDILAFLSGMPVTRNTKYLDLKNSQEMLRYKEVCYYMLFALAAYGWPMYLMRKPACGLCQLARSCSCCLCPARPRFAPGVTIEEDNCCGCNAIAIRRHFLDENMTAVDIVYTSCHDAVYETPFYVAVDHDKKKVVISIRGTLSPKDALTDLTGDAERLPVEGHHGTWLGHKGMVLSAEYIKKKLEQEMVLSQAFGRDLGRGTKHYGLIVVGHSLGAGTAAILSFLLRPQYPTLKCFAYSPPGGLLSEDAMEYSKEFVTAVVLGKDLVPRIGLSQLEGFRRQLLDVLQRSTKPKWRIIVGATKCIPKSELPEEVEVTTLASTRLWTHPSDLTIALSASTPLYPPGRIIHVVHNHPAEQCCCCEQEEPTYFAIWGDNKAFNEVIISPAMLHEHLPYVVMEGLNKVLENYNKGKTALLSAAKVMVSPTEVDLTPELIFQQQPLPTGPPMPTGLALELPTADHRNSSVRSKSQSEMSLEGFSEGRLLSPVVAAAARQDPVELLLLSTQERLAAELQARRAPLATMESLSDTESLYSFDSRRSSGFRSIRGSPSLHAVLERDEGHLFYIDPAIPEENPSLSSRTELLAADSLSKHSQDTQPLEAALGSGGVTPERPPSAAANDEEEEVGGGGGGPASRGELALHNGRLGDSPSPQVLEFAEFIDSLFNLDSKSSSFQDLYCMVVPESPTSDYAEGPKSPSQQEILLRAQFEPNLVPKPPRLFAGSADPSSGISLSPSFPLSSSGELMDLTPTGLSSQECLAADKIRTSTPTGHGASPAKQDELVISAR
In words: Inhibition of recombinant human DAGLalpha expressed in HEK293 cells using PNP-butyrate as substrate pretreated for 20 to 30 mins followed by substrate addition measured every 60 secs for 20 mins by colorimetric method. It is filed as cell-based. The method, boiled down: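 Membrane fraction from HEK293T cells transiently transfected with human DAGLα (PEI transfection, harvested at 72 h). Membranes used at 0.05 μg μL-1 final protein in 50 mM HEPES pH 7.2. Colorimetric readout of para-nitrophenylbutyrate hydrolysis. pIC50 ± SEM.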

The target of experiment [2] is T2, Diacylglycerol lipase-alpha (Mus musculus) (UniProt Q6WQJ1).
T2 sequence (whole entry): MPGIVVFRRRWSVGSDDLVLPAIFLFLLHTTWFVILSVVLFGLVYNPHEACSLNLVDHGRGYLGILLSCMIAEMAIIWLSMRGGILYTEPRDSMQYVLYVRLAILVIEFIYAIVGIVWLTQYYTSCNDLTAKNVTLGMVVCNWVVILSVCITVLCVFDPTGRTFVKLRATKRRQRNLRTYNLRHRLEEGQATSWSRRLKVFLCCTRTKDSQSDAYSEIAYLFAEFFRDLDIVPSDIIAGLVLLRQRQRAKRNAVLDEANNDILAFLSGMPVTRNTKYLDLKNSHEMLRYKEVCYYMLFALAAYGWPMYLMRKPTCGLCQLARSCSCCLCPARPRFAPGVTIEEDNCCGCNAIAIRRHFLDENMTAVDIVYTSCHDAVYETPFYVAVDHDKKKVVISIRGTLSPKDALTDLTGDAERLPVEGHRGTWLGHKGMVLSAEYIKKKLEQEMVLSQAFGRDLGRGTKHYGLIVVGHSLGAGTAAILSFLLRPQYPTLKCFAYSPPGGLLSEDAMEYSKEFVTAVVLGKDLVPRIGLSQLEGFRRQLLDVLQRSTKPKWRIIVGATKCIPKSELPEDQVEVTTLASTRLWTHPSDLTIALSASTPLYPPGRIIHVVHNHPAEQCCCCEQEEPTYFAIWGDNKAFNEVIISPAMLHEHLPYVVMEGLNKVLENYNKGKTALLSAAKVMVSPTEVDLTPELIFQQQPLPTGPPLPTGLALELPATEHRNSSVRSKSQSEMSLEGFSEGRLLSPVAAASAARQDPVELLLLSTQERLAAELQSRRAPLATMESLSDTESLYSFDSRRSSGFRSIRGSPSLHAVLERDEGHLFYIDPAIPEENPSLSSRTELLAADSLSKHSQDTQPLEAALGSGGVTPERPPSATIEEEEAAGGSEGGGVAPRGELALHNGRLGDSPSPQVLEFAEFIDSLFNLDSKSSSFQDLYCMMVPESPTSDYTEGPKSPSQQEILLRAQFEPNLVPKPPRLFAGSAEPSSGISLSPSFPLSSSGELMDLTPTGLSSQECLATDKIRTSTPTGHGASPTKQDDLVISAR
In words: Inhibition of MB064 labelling of DAGLalpha in mouse brain homogenates at 10 uM pretreated for 30 mins followed by MB064 addition and measured after 20 mins by activity based protein profiling assay relative to control. It is filed as tissue-based. An outline of the steps:
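Mouse brain membrane proteome preincubated 30 min with inhibitor (10 μM), then labelled with MB064 probe (0.25 μM, 20 min). Readout by gel-based competitive ABPP. Band intensities corrected for protein loading per lane from Coomassie staining. Means ± SEM, n = 3.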

Structures are written as SMILES.

In general, IC50 refers to the concentration at which inhibition is half-maximal. What is called inhibition is how much of the control response was suppressed.

For the compound `O=C(N1CCCC[C@@H]1COCc1ccccc1)n1cc(-c2ccc(-c3ccccc3)cc2)nn1`, in experiment [1], the IC50 is 79.4 nM. The inhibition in experiment [2] stood at 96%.
On the same counts, the results for `O=C(N1CCC=C[C@@H]1COCc1ccccc1)n1cc(-c2ccc(-c3ccccc3)cc2)nn1` are 25.1 nM and 94%.
On the same counts, the results for `O=C(N1CCC=C[C@@H]1COCc1ccccc1)n1cc(-c2ccc([N+](=O)[O-])cc2)nn1` are 15.8 nM and 95%.
On the same counts, the results for `O=C(N1CCC=C[C@@H]1COCc1ccccc1)n1cc(-c2ccc(Oc3ccccc3)cc2)nn1` are 25.1 nM and 93%.
In the case of `O=C(N1CCC=C[C@@H]1COCc1ccccc1)n1cc(-c2ccc(Br)cc2)nn1`, the IC50 in experiment [1] is 15.8 nM. In addition, in experiment [2], the inhibition came out at 93%.
As to `O=C(N1CCC=C[C@@H]1COCc1ccccc1)n1cc(-c2ccccc2)nn1`, the IC50 in experiment [1] is 158 nM. Further, the inhibition in experiment [2] was found to be 89%.
For the compound `O=C(N1C[C@@H](O)C=C[C@@H]1COCc1ccccc1)n1cc(-c2ccc(-c3ccccc3)cc2)nn1`, in experiment [1], the IC50 is 31.6 nM. Also, the inhibition in experiment [2] worked out at 85%.

The record behind these values is ChEMBL document CHEMBL4261499, “Chiral disubstituted piperidinyl ureas: a class of dual diacylglycerol lipase-α and ABHD6 inhibitors” (Medchemcomm, 2017).
